From paper PMC7983942 (Clinical Pharmacology and Therapeutics, 2020)

Biological target: T1, OCT1 (Homo sapiens, UniProt O15245)
T1 sequence (O15245 1-554): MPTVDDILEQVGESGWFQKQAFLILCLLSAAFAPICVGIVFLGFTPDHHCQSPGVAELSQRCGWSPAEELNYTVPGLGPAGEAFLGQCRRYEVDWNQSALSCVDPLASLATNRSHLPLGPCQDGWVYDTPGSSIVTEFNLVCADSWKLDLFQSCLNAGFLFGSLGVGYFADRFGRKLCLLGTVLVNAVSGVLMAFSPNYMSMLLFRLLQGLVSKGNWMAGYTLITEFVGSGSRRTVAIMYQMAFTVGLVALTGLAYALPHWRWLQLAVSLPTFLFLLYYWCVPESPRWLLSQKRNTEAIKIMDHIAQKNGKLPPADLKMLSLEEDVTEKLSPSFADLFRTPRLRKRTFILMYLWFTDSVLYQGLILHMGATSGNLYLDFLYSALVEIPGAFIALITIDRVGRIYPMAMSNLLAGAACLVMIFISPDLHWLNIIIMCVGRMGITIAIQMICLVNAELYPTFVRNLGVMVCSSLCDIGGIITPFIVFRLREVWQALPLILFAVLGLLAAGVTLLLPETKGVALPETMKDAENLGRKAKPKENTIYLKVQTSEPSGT
Assay: Uptake into transporter-transfected vs wild-type HEK293 cells
Type: in vitro ADME
Details: metformin 20 µM, two to four minutes
Procedure, shortened: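 Transfected HEK293 lines were OAT2 and OCT1, each run against wild-type cells, seeded on poly-D-lysine plates. Culture was 48 h at 37°C in DMEM with 10% FBS plus 1% gentamycin, 1% sodium pyruvate and 50 µg/mL hygromycin B. Probes were cyclic GMP 0.5 µM (OAT2) and metformin 20 µM (OCT1), over 2–4 min; test compound was 1 µM for 2 min. After four ice-cold washes and methanol lysis, the uptake ratio versus wild-type and the ratio of ratios were derived; n=3 in one experiment.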

Uptake ratio (vs. wild‐type HEK293 cells), probe: 15.4 ± 1.06
SMILES: CN(C)C(=N)N=C(N)N [metformin]
